Experimental data: ChEMBL document CHEMBL1139167, “Synthesis and evaluation of diverse thio avarol derivatives as potential UVB photoprotective candidates” (Bioorg Med Chem Lett, 2007)
Calls of active or inactive are those of the source. No cut-off for these calls is given here.

Tests used:
HaCaT [1] = assay: Inhibition of TNFalpha production in UVB irradiated human HaCaT cells at 10 uM administered 2 hrs before irradiation by fluoroimmunoassay; type: functional
Outline: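 Confluent HaCaT cells (seeded at 2 × 10^5 cells/mL in DMEM/10% FBS) received compounds in ethanol (final ≤0.1%) 2 h before 40–50 mJ/cm² UVB. […] IC50 with 95% CI came from at least four concentrations.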

[2] = Toxicity assessed as inhibition of cell viability of UVB irradiated human HaCaT cells at 10 uM administered 2 hrs before irradiation by MTT assay; type: cell-based; details: read-out: Inhibition
Outline: (§1)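 HaCaT cells in DMEM/10% FBS were pretreated with compounds in ethanol (final ≤0.1%) 2 h before a single 40–50 mJ/cm² UVB dose. Viability was read by MTT reduction to formazan 24 h after irradiation. Inhibition is expressed relative to maximal viability of drug-free samples, means ± SEM (n = 6).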

HaCaT [3] = assay: Inhibition of TNFalpha production in UVB irradiated human HaCaT cells at 5 uM administered 2 hrs before irradiation by fluoroimmunoassay; type: functional
Outline: (§2)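 Confluent HaCaT cells (seeded at 2 × 10^5 cells/mL in DMEM/10% FBS) received compounds in ethanol (final ≤0.1%) 2 h before 40–50 mJ/cm² UVB.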

[4] = Toxicity assessed as inhibition of cell viability of UVB irradiated human HaCaT cells at 5 uM administered 2 hrs before irradiation by MTT assay; type: cell-based; details: read-out: Inhibition; outline: as §1
HaCaT [5] = assay: Inhibition of NF-kappaB activation in UVB irradiated human HaCaT cells at 10 uM administered 2 hrs before irradiation by EMSA
Neutrophil = assay: Antioxidant activity assessed as inhibition of reactive oxygen species generation in TPA-stimulated human neutrophils
HaCaT [6] = assay: Inhibition of TNFalpha production in UVB irradiated human HaCaT cells administered 2 hrs before irradiation by fluoroimmunoassay; type: functional, cell-based; details: light or radiation study; outline: as §2

Structure (SMILES)	Inhibition (HaCaT [1])	cytotoxicity at 2 h, 10 µM [2]	Inhibition (HaCaT [3])	cytotoxicity at 2 h, 5 µM [4]	Activity (HaCaT [5])	Activity (Neutrophil)	IC50 (HaCaT [6])
CC1=CCC[C@H]2[C@](C)(Cc3cc(O)cc(Sc4ccc(C)cc4)c3O)[C@@H](C)CC[C@]12C	0%	0%	0%	0%			
CC1=CCC[C@H]2[C@](C)(Cc3cc(O)cc(SCCO)c3O)[C@@H](C)CC[C@]12C		22.5%		20.6%			
CC1=CCC[C@H]2[C@](C)(Cc3cc(O)c(Sc4ccccc4)c(Sc4ccccc4)c3O)[C@@H](C)CC[C@]12C	0%	0%	0%	0%			
CC1=CCC[C@H]2[C@](C)(Cc3cc(O)cc(SCC(O)CO)c3O)[C@@H](C)CC[C@]12C (some centres undefined)		14%		13.6%			
CC1=CCC[C@H]2[C@](C)(Cc3cc(O)c(SCCO)c(SCCO)c3O)[C@@H](C)CC[C@]12C		28.5%		18.1%			
CC1=CCC[C@H]2[C@](C)(Cc3cc(O)c(SCC(=O)O)cc3O)[C@@H](C)CC[C@]12C		13.3%		12.4%			
CC1=CCC[C@H]2[C@](C)(Cc3cc(O)cc(SCC(=O)O)c3O)[C@@H](C)CC[C@]12C		28.5%		18.3%			
CC1=CCC[C@H]2[C@](C)(Cc3cc(O)c(Sc4ccc(C)cc4)c(Sc4ccc(C)cc4)c3O)[C@@H](C)CC[C@]12C	0%	0%	0%	0%			
CC1=CCC[C@H]2[C@](C)(Cc3cc(O)c(Sc4ccccc4)cc3O)[C@@H](C)CC[C@]12C	74.3%	0%	53.6%	0%	Active	Dose-dependent effect	4.2 µM
CC1=CCC[C@H]2[C@](C)(Cc3cc(O)c(SCCO)cc3O)[C@@H](C)CC[C@]12C		48.4%		21.4%			
CC1=CCC[C@H]2[C@](C)(Cc3cc(O)c(Sc4ccc(C)cc4)cc3O)[C@@H](C)CC[C@]12C	0%	0%	0%	0%			
CC1=CCC[C@H]2[C@](C)(Cc3cc(O)cc(Sc4ccccc4)c3O)[C@@H](C)CC[C@]12C	92.7%	0%	55.4%	0%	Active	Dose-dependent effect	3.7 µM
CC1=CCC[C@H]2[C@](C)(Cc3cc(O)c(SCC(O)CO)cc3O)[C@@H](C)CC[C@]12C (some centres undefined)		18.6%		12.6%			
COc1cc2ccc(=O)oc2c(O)c1O [FRAXETIN]	68.1%	3.4%	58.6%	0%			2.8 µM
